From ChEMBL document CHEMBL1132974 (J Med Chem, 2000)
Where “and” joins values, the source holds several entries; their conditions need not be identical. Identical values can stand only once.

What was measured:
[1] = target: Histamine H1 receptor (Cavia porcellus) (UniProt P31389); test: Negative logarithm of receptor dissociation constant Kp was reported; format: functional
Method in brief: (§1)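 Guinea-pig ileum (0.1 µM atropine, 37 °C Tyrode's). […] Where several partial-agonist concentrations were used, the overall value comes from a Kaumann-Marano plot with slope constrained to unity.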

[2] = target: Histamine H1 receptor (Cavia porcellus) (UniProt P31389); test: Intrinsic activity was reported at a concentration of 10 uM; format: functional
[3] = target: Histamine H1 receptor (Cavia porcellus) (UniProt P31389); test: Intrinsic activity was reported in endothelium-denuded guinea pig(pre contracted with PGF-2 alpha) at a concentration of 10 uM; format: functional
Method in brief: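 Endothelium-denuded guinea-pig aortic rings, set up as in the contraction assay, challenged twice with PGF2α (10 µM). Rings were precontracted with a threshold PGF2α level (usually 0.4–1.5 µM, 10–20% of the 10 µM response).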

[4] = target: Histamine H1 receptor (Cavia porcellus) (UniProt P31389); test: Intrinsic activity was reported in guinea pig ileal whole segment.; format: functional
[5] = target: Histamine H1 receptor (Cavia porcellus) (UniProt P31389); test: Relative potency was recorded in endothelium-denuded guinea pig; value ranges from 5.68 to 5.93; format: functional
Method in brief: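 Guinea-pig thoracic aortic rings (2–4 mm), endothelium rubbed off, isometric (10 mN), modified Krebs-Henseleit (1.80 mM Ca2+), 37 °C. Cimetidine, corticosterone and cocaine (30 µM each), prazosin and yohimbine (0.3 µM each) and propranolol (0.1 µM) were present. […] The pEC50 shift was corrected using untreated control preparations.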

[6] = target: Histamine H1 receptor (Rattus norvegicus) (UniProt P31390); test: The compound was evaluated for intrinsic activity i.e. maximum histamine controls relative to contraction evoked by 10 uM PGF2-alpha in relaxed rat aortic rings; format: functional, tissue-based; conditions: Aorta
Sequence of Histamine H1 receptor (Rattus norvegicus) (P31390 whole entry): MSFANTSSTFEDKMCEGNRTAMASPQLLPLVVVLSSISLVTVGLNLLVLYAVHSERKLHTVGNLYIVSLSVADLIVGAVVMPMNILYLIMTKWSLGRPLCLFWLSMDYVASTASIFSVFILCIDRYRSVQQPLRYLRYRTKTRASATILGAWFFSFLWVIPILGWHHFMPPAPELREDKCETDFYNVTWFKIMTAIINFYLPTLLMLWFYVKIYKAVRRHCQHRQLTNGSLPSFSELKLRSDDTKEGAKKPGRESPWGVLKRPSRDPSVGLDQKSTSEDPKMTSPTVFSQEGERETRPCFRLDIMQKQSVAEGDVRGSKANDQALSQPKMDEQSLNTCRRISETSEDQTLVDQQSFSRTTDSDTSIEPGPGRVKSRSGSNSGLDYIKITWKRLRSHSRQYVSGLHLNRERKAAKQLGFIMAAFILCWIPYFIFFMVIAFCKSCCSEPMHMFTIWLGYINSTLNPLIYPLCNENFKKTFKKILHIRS

[7] = target: Histamine H1 receptor (Rattus norvegicus) (UniProt P31390); test: Relative potency was recorded in relaxed rat aortic rings; value ranges from […] to […]; format: functional, tissue-based; conditions: Aorta
[8] = target: Histamine H1 receptor (Cavia porcellus) (UniProt P31389); test: pA2 was recorded in endothelium-denuded guinea pig(pre contracted with PGF-2 alpha).value ranges from 5.66 to 6.19
[9] = target: Serotonin 3 (5-HT3) receptor; test: Compound was evaluated for its antagonist affinity towards 5-hydroxytryptamine 3 receptor of guinea pig; format: functional, Cavia porcellus
Method in brief: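 Functional antagonism assays in guinea-pig tissues, each run with 1 µM mepyramine present: M3 (whole ileum), β1 (right atrium), 5-HT1B (iliac artery), 5-HT3 (quiescent ileal longitudinal muscle with myenteric plexus). Results are given as apparent pA2, or pD'2 when only curve depression occurred.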

Cavia porcellus [10] = organism: Cavia porcellus; test: Mepyramine concentration required to antagonise histaprodifens compound induced effects in guinea pig or rat assays; format: functional, organism-based
[11] = target: Histamine H1 receptor (Cavia porcellus) (UniProt P31389); test: concentration of mepyramine was determined; format: functional
[12] = target: Histamine H1 receptor (Rattus norvegicus) (UniProt P31390); test: The compound was evaluated for intrinsic activity in relaxed rat aortic rings with intact endothelium, submaximally precontracted with 15.8 nM U-46,619; format: functional, tissue-based; design: unit not given here; conditions: Aorta
[13] = target: Histamine H1 receptor (Cavia porcellus) (UniProt P31389); test: Negative logarithm of receptor dissociation constant Kp was reported in guinea pig ileum whole segment; format: functional, tissue-based; method in brief: as §1
Cavia porcellus [14] = organism: Cavia porcellus; test: Effective concentration for agonism activity in Endothelium-Denuded guinea pig aortic segment; conditions: Aorta, read-out: Log EC50 (converted)
Cavia porcellus [15] = organism: Cavia porcellus; test: Effective concentration for agonism activity in guinea pig ileal whole segment; conditions: read-out: Log EC50 (converted)
Cavia porcellus [16] = organism: Cavia porcellus; test: Effective concentration for agonism activity in endothelium-denuded guinea pig aortic segment; conditions: Aorta, read-out: Log EC50 (converted)
Rattus norvegicus = organism: Rattus norvegicus; test: tissue or blood; conditions: Aorta, read-out: Log EC50 (converted)

Sequence of Histamine H1 receptor (Cavia porcellus) (P31389 whole entry): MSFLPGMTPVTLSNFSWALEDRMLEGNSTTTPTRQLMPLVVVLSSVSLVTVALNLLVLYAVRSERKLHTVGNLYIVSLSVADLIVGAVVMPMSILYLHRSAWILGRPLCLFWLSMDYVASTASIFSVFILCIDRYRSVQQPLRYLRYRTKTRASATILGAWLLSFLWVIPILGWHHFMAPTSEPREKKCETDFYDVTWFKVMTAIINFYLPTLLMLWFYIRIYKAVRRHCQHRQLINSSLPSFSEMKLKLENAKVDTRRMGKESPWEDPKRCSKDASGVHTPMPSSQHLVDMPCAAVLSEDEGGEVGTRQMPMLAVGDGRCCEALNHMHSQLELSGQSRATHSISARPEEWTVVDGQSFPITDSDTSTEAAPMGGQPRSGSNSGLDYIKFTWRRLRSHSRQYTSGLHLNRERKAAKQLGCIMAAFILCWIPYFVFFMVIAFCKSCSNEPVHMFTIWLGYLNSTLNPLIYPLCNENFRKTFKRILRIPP

Compound NCCc1c[nH]c(CCCC(c2ccccc2)c2ccccc2)n1 has a pKp [1] of 5.94, an Emax [2] of 0 and an Emax [3] of 0. The Emax [4] was 2, the pA2 [5] was 5.8 and the Emax [6] was 0. For the same compound, the pA2 [7] was 5.72 and the pA2 [8] was 5.92.
CNCCc1c[nH]c(CCC(c2ccccc2)c2ccccc2)n1 was tested, and the pA2 [9] was < 5.8, the Concentration (Cavia porcellus [10]) was 0.1 µM and the Concentration [11] was 0.003 µM and 0.005 µM. For the same compound, the Emax [12] was 55 and the pKp [13] was 6.45.
In the case of NCCc1c[nH]cn1 [HISTAMINE], the EC50 (Cavia porcellus [14]) is reported as 0.316 µM, the EC50 (Cavia porcellus [15]) is reported as 0.2 µM and the EC50 (Cavia porcellus [16]) is reported as 2.24 µM. For the same compound, the EC50 (Rattus norvegicus) was 4.47 µM.
